The list is not random: actives were taken first. Their share in the collection is about 2.2%.
APJ agonist – agonists of human apelin receptor APJ, primary screen, CHO-K1 cells, PathHunter beta-arrestin, luminescence; P35414; 0% DMSO wells, 100% apelin; activation, % at 20 µM; hit rate 0.11% among 330,000; AID 2520, 2010;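 active = activation more than six SD over the plate average, tested at 20 µM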;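 note: 0% = DMSO alone and 100% = apelin-13 at 10 nM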
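Assay system: CHO-K1 APJ beta-arrestin complementation cell line / Compound: single test compound dose, 20 µM final, 1% DMSO / Times: overnight seeding, 90 min compound at 25 °C, 1 h detection / Technique: beta-gal luminescence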
APJ antagonist – antagonists of human apelin receptor APJ, primary screen, CHO-K1 cells, beta-arrestin complementation, luminescence; P35414; inhibition, % at 20 µM; hit rate 0.32% among 330,000;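 active = inhibition above about 40% at 20 µM, limit read from the data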;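 note: cells challenged with 10 nM apelin-13 agonist together with compound; plate controls were apelin-13 plus DMSO wells for no effect and DMSO wells lacking apelin-13 for full effect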
CXCR6 block – CXCR6 receptor inhibitors, primary screen, cell-based, beta-arrestin, luminescence, CHO-K1 PathHunter, 1536-well; C-X-C chemokine receptor type 6 (Homo sapiens), O00574; inhibition, % at 20 µM; hit rate 0.36% among 360,000; AID 602244, 2012; in the data active = inhibition above about 34%, passing the limit was not always enough;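 note: antagonist mode with CXCL16 agonist at 10 nM final; 0% = 10 nM CXCL16 with DMSO and 100% = unstimulated wells without agonist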
m5-HT2A agonist – mouse Htr2a agonists via beta-arrestin recruitment, primary screen, cell-based, luminescence. 5-hydroxytryptamine receptor 2A (Mus musculus), P35363. CHO-K1 mHTR2A beta-arrestin complementation; percent of 30 µM serotonin response. activation, % at 7.6 µM. hit rate 0.66% among 360,000. AID 624169, 2012;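 active = activation above a run cutoff, the mean activation of all tested compounds plus 3 SD, cut at about 14% in these data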;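 note: 0% = plate median of compound wells and 100% = 30 µM serotonin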
Target sequence (P35363 whole entry, looked up): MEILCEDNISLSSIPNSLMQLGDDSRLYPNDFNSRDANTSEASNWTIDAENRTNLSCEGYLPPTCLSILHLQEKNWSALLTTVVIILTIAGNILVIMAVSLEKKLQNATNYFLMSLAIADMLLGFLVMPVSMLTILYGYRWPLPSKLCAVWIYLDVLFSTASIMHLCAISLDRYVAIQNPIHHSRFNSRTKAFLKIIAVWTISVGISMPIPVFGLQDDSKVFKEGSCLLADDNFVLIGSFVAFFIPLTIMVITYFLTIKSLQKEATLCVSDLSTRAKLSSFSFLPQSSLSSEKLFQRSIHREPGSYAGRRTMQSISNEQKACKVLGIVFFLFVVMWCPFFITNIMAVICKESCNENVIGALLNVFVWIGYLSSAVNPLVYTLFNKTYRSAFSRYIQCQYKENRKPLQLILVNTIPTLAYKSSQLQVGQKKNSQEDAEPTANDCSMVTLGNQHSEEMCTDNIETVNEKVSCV
CCR6 antag – CCR6 receptor antagonists, primary screen, cell-based, CHO-K1, luminescence, beta-arrestin, uHTS; C-C chemokine receptor type 6 (Homo sapiens), P51684; CHO-K1 CCR6 PathHunter beta-arrestin, CCL20-stimulated; inhibition, % at 20 µM; hit rate 0.49% among 340,000; AID 493098, 2011;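 active = compounds whose inhibition of the agonist-driven luminescence signal at 20 µM reaches about 50%, limit read from the data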;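 note: cells stimulated with CCL20 at 14 nM final; plate controls were DMSO with CCL20 for no effect and DMSO without agonist for full effect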
EBI2 antag – EBI2 receptor antagonists, beta-arrestin recruitment, primary screen, cell-based, luminescence, 7a,25-OHC stimulation, uHTS | G-protein coupled receptor 183 (Homo sapiens), P32249 | 7a,25-OHC stimulated | inhibition, % at 5 µM | hit rate 0.81% among 360,000; in the data active = inhibition above about 38%;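 note: enzyme fragment complementation signal reports receptor beta-arrestin coupling in cells; 0% = agonist plus DMSO wells and 100% = wells without agonist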
APJ antag confirm – APJ antagonists blocking beta-arrestin recruitment, confirmation, cell-based, luminescence, single concentration, uHTS hits | shares compounds with APJ antagonist | antagonist mode | inhibition, % at 20 µM | hit rate 66% among 950; in the data active = inhibition above about 50%
Numbers without * were called inactive; x = not tested or not shown.

SMILES | APJ agonist | APJ antagonist | CXCR6 block | m5-HT2A agonist | CCR6 antag | EBI2 antag | APJ antag confirm
CCN(CC)C(=O)C1=C(C)N(Cc2ccc(C(C)(C)C)cc2)C(=O)C(CC(=O)NCCCN(C)C)C1 (centres undefined) | x | x | -3.9 | -0.5 | x | -5.7 | x
O=C(C[n+]1ccc(-c2cc(C(=O)Nc3cccc(C(F)(F)F)c3)c3ccccc3n2)cc1)c1cccc([N+](=O)[O-])c1 | -4.8 | 52.0* | 27.4 | 1.4 | 37.8 | -8.5 | 63.1*
CCc1cc(=O)oc2c(C)c(OC(C)C(=O)NCCCN3CCOCC3)ccc12 (centres undefined) | 0.1 | 16.4 | -10.4 | 7.3 | 12.4 | 1.7 | x
O=C(NC(O)C(=O)c1cccs1)c1cccnc1 (centres undefined) | -6.7 | 50.0* | 6.6 | -3.4 | 25.4 | 10.3 | 31.3
O=C(CCN1CCN(C/C=C/c2ccccc2)CC1)Nc1ccc(Cl)cc1 | -3.8 | -25.1 | -6.8 | -1.2 | 1.8 | -6.6 | x
CCn1c(CO)nc2c1c(=O)[nH]c(=O)n2Cc1ccccc1 | -7.5 | 52.6* | 46.3* | -14.1 | 63.5* | 14.6 | 84.5*
CCOC(=O)C1=NNC(C(=O)c2ccc(Cl)cc2)C1c1ccccc1 (centres undefined) | -10.7 | 48.9* | 8.8 | -0.7 | 41.3 | 15.2 | 75.4*
CN(C)CCNC(=O)c1ccc2c(c1)N(Cc1ccc(F)cc1)CCS2 | -5.2 | 52.4* | 4.5 | -8.3 | 13.4 | 0.7 | 13.5
CCOC(=O)c1c(/N=C/c2ccc(OC)cc2O)sc2c1CCN(C)C2 | 1.6 | -22.9 | -11.1 | 0.9 | -18.7 | -7.2 | x
CCN1C=C(Cc2cccs2)C2=C(C1)C(c1cccs1)C(C#N)=C(N)O2 (centres undefined) | -4.4 | 40.8* | 8.9 | -1.2 | 32.5 | 5.7 | -14.5
COc1ccc(Cn2c(=O)c3[nH]cnc3n(-c3ccccc3C)c2=O)cc1 | -3.3 | 2.8 | -0.1 | -1.8 | 4.8 | -11.9 | x
Cc1oc2c(c(=O)c1C)C(=O)CC(c1ccccc1)C2 (centres undefined) | -4.5 | 7.0 | 13.6 | -3.9 | -3.6 | -3.6 | x
CC1=C/C(=C(/c2ccc(O)c(C)c2)c2ccccc2S(=O)(=O)O)C=CC1=O | -8.8 | 46.1* | 41.2* | -5.9 | 55.1* | 5.3 | 59.1*
COc1cc(NC(=O)COC(=O)CNC(=O)c2cc(C)cc(C)c2)c(C)cc1[N+](=O)[O-] | 0.0 | 9.3 | 1.8 | -2.7 | 5.0 | 1.5 | x
O=C(Nc1nnc(SCc2ccc(F)cc2)s1)c1cnccn1 | -3.7 | 49.4* | 2.2 | -2.2 | 19.9 | -7.0 | 60.1*
CCC(=O)N1CCN(c2ccccc2NC(=O)COc2ccccc2Cl)CC1 | -8.6 | 52.1* | 43.4* | -7.1 | 51.0* | 27.1 | 61.5*
CC1=NN(c2ccccc2)C(=O)C1CCC#N (centres undefined) | x | x | 7.7 | -3.0 | x | -5.8 | x
CN(C(=O)CSC1=Nc2ccccc2C2=NC(c3ccccc3)C(=O)N12)C1CCCCC1 (centres undefined) | -17.3 | 47.2* | 47.2* | -3.3 | 52.4* | 21.5 | 61.0*
CC(C)C[C@@H](COCc1cccc(Cl)c1)N1CCN(C(=O)c2ccc(C(F)(F)F)cc2)CCC1=O | x | x | 5.0 | 2.3 | x | 20.6 | x
Cc1ccc(N=Nc2ccc(O)c3ncccc23)cc1C | -12.9 | 52.6* | 40.3* | 0.0 | 55.2* | 14.2 | 67.6*
COc1ccc(CN2CCN(Cc3ccc(C)cc3)CC2)c(OC)c1 | -3.1 | 17.0 | -0.1 | -8.2 | 6.7 | 3.1 | x
COc1ccc(CN2C(=O)c3ccccc3C2c2nnnn2-c2ccc3c(c2)OCCO3)cc1OC (centres undefined) | x | x | -2.3 | -2.1 | x | -5.7 | x
